From ChEMBL document CHEMBL1138555, “N-acylated and N,N'-diacylated imidazolidine-2-thione derivatives and N,N'-diacylated tetrahydropyrimidine-2(1H)-thione analogues: synthesis and antiproliferative activity” (Eur J Med Chem, 2009)

Tests used:
MDA-MB-435 = test: Growth inhibition of human MDA-MB-435 cells after 48 hrs by sulforhodamine B assay; type: functional; conditions: MDA-MB-435, 48 h
Outline: (§1)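 NCI screen panel. Five 10-fold concentrations from 10^-4 to 10^-8 M. Exposure for the last 48 h of a 72 h incubation. Growth estimated by sulforhodamine B protein assay. GI50 is the concentration giving 50% growth inhibition. Where that level was not reached or was exceeded, the value is given as above or below the highest or lowest concentration tested.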

KM12 = test: Growth inhibition of human KM12 cells after 48 hrs by sulforhodamine B assay; type: functional; conditions: KM12, 48 h; outline: as §1
OVCAR-3 = test: Growth inhibition of human OVCAR-3 cells after 48 hrs by sulforhodamine B assay; type: functional; conditions: OVCAR-3, 48 h; outline: as §1
HL-60(TB) = test: Growth inhibition of human HL-60(TB) cells after 48 hrs by sulforhodamine B assay; type: functional; conditions: HL-60, 48 h
Outline: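 NCI 60-cell-line screen protocol: cells exposed to compound at five 10-fold dilutions from 10^-4 to 10^-8 M for the last 48 h of a 72 h incubation. Sulforhodamine B protein assay estimated viability/growth. GI50 (50% growth inhibition) derived; where not reached or exceeded, reported as greater or less than the highest or lowest concentration tested.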

NCI-H322M = test: Growth inhibition of human NCI-H322M cells after 48 hrs by sulforhodamine B assay; type: functional; outline: as §1
COLO 205 = test: Growth inhibition of human COLO205 cells after 48 hrs by sulforhodamine B assay; type: functional; conditions: COLO 205, 48 h; outline: as §1
HT-29 = test: Growth inhibition of human HT-29 cells after 48 hrs by sulforhodamine B assay; type: functional; conditions: HT-29, 48 h; outline: as §1
ACHN = test: Growth inhibition of human ACHN cells after 48 hrs by sulforhodamine B assay; type: functional; outline: as §1
SW-620 = test: Growth inhibition of human SW620 cells after 48 hrs by sulforhodamine B assay; type: functional; conditions: SW-620, 48 h
Outline: (§2)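 NCI in vitro panel screen. Compounds tested at five 10-fold dilutions, 10^-4 to 10^-8 M. Cells in 96-well plates were exposed for the last 48 h of a 72 h incubation. Viability/growth was read by sulforhodamine B protein assay. GI50 is the concentration giving 50% growth inhibition. Values beyond the tested range are reported as greater or less than the maximum or minimum concentration.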

Malme-3M = test: Growth inhibition of human MALME-3M cells after 48 hrs by sulforhodamine B assay; type: functional; outline: as §1
PC-3 = test: Growth inhibition of human PC3 cells after 48 hrs by sulforhodamine B assay; type: functional; conditions: PC-3, 48 h; outline: as §1
UACC-62 = test: Growth inhibition of human UACC62 cells after 48 hrs by sulforhodamine B assay; type: functional; conditions: UACC-62, 48 h; outline: as §2
LOX IMVI = test: Growth inhibition of human LOXIMVI cells after 48 hrs by sulforhodamine B assay; type: functional; outline: as §1
BT-549 = test: Growth inhibition of human BT549 cells after 48 hrs by sulforhodamine B assay; type: functional; conditions: BT-549, 48 h; outline: as §1
SK-MEL-5 = test: Growth inhibition of human SK-MEL-5 cells after 48 hrs by sulforhodamine B assay; type: functional; conditions: SK-MEL-5, 48 h; outline: as §1
MT4 = test: Antiproliferative activity against human MT4 cells assessed as reduction of growth by MTT assay; type: functional, cell-based
Outline: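 MT-4 lymphoblastoid T cells (ATCC) in RPMI 1640 with 10% FCS, penicillin/streptomycin, checked for mycoplasma. 1 × 10⁴ mock-infected cells per well with serial dilutions from a 100 mM DMSO stock. Incubated 4 days at 37 °C, viable cells counted by MTT. IC50 versus untreated controls by linear regression. Mean of three separate experiments.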

EKVX = test: Growth inhibition of human EKVX cells after 48 hrs by sulforhodamine B assay; type: functional; outline: as §1
A549 = test: Growth inhibition of human A549 cells after 48 hrs by sulforhodamine B assay; type: functional; conditions: A549, 48 h; outline: as §1
HOP-92 = test: Growth inhibition of human HOP92 cells after 48 hrs by sulforhodamine B assay; type: functional; conditions: HOP-92, 48 h; outline: as §1
SF-295 = test: Growth inhibition of human SF295 cells after 48 hrs by sulforhodamine B assay; type: functional; conditions: SF-295, 48 h; outline: as §1
NCI-H460 = test: Growth inhibition of human NCI-H460 cells after 48 hrs by sulforhodamine B assay; type: functional; conditions: NCI-H460, 48 h; outline: as §1
UACC-257 = test: Growth inhibition of human UACC257 cells after 48 hrs by sulforhodamine B assay; type: functional; conditions: UACC-257, 48 h; outline: as §2
MDA-MB-231 = test: Growth inhibition of human MDA-MB-231 cells after 48 hrs by sulforhodamine B assay; type: functional; conditions: MDA-MB-231, 48 h; outline: as §1
SNB-19 = test: Growth inhibition of human SNB19 cells after 48 hrs by sulforhodamine B assay; type: functional; conditions: SNB-19, 48 h; outline: as §2
SK-MEL-28 = test: Growth inhibition of human SK-MEL-28 cells after 48 hrs by sulforhodamine B assay; type: functional; conditions: SK-MEL-28, 48 h; outline: as §1
IGROV-1 = test: Growth inhibition of human IGROV1 cells after 48 hrs by sulforhodamine B assay; type: functional; conditions: IGROV-1, 48 h; outline: as §1
HOP-62 = test: Growth inhibition of human HOP62 cells after 48 hrs by sulforhodamine B assay; type: functional; conditions: HOP-62, 48 h; outline: as §1
MOLT-4 = test: Growth inhibition of human MOLT4 cells after 48 hrs by sulforhodamine B assay; type: functional; conditions: MOLT-4, 48 h; outline: as §1
M14 = test: Growth inhibition of human M14 cells after 48 hrs by sulforhodamine B assay; type: functional; conditions: M14, 48 h; outline: as §1
U-251 = test: Growth inhibition of human U251 cells after 48 hrs by sulforhodamine B assay; type: functional; conditions: U-251, 48 h; outline: as §2
HCT-15 = test: Growth inhibition of human HCT15 cells after 48 hrs by sulforhodamine B assay; type: functional; conditions: HCT-15, 48 h; outline: as §1
SK-OV-3 = test: Growth inhibition of human SKOV3 cells after 48 hrs by sulforhodamine B assay; type: functional; conditions: SK-OV-3, 48 h; outline: as §1
K562 = test: Growth inhibition of human K562 cells after 48 hrs by sulforhodamine B assay; type: functional; conditions: K562, 48 h; outline: as §1
RXF 393 = test: Growth inhibition of human RXF393 cells after 48 hrs by sulforhodamine B assay; type: functional; conditions: RXF 393, 48 h; outline: as §1
SK-MEL-2 = test: Growth inhibition of human SK-MEL-2 cells after 48 hrs by sulforhodamine B assay; type: functional; conditions: SK-MEL-2, 48 h; outline: as §1
NCI-H23 = test: Growth inhibition of human NCI-H23 cells after 48 hrs by sulforhodamine B assay; type: functional; conditions: NCI-H23, 48 h; outline: as §1
OVCAR-8 = test: Growth inhibition of human OVCAR8 cells after 48 hrs by sulforhodamine B assay; type: functional; conditions: OVCAR-8, 48 h; outline: as §1
UO-31 = test: Growth inhibition of human UO31 cells after 48 hrs by sulforhodamine B assay; type: functional; conditions: UO-31, 48 h; outline: as §2
TK-10 = test: Growth inhibition of human TK10 cells after 48 hrs by sulforhodamine B assay; type: functional; conditions: TK-10, 48 h; outline: as §2
[1] = Growth inhibition of human […] cells after 48 hrs by sulforhodamine B assay; type: functional; outline: as §1
OVCAR-4 = test: Growth inhibition of human OVCAR4 cells after 48 hrs by sulforhodamine B assay; type: functional; conditions: OVCAR-4, 48 h; outline: as §1
CAKI-1 = test: Growth inhibition of human Caki1 cells after 48 hrs by sulforhodamine B assay; type: functional; conditions: CAKI-1, 48 h; outline: as §1
786-0 = test: Growth inhibition of human 786-0 cells after 48 hrs by sulforhodamine B assay; type: functional; conditions: 786-0, 48 h; outline: as §1
SF-268 = test: Growth inhibition of human SF268 cells after 48 hrs by sulforhodamine B assay; type: functional; conditions: SF-268, 48 h; outline: as §1
HCT-116 = test: Growth inhibition of human HCT116 cells after 48 hrs by sulforhodamine B assay; type: functional; conditions: HCT-116, 48 h; outline: as §1
T47D = test: Growth inhibition of human T47D cells after 48 hrs by sulforhodamine B assay; type: functional; outline: as §2
SNB-75 = test: Growth inhibition of human SNB75 cells after 48 hrs by sulforhodamine B assay; type: functional; conditions: SNB-75, 48 h; outline: as §2
NCI/ADR-RES = test: Growth inhibition of human NCI/ADR-RES cells after 48 hrs by sulforhodamine B assay; type: functional; outline: as §1
SN12C = test: Growth inhibition of human SN12C cells after 48 hrs by sulforhodamine B assay; type: functional; outline: as §2

COC(=O)/C(=C\N1CCN(C(=O)c2ccco2)C1=S)C(C)=O
GI50 (MDA-MB-435): 4.5 µM
GI50 (KM12): 3 µM
GI50 (OVCAR-3): 2.7 µM
GI50 (HL-60(TB)): 7.5 µM
GI50 (NCI-H322M): 12.4 µM
GI50 (COLO 205): 12.6 µM
GI50 (HT-29): 15.8 µM
GI50 (ACHN): 4.1 µM
GI50 (SW-620): 3.9 µM
GI50 (Malme-3M): 5.6 µM
GI50 (PC-3): 18.1 µM
GI50 (UACC-62): 11.5 µM
GI50 (LOX IMVI): 1.6 µM
GI50 (BT-549): 3.5 µM
GI50 (SK-MEL-5): 5.3 µM
IC50 (MT4): 7 µM
GI50 (EKVX): 2.6 µM
GI50 (A549): 19.3 µM
GI50 (HOP-92): 20.8 µM
GI50 (SF-295): 18.6 µM
GI50 (NCI-H460): 2.3 µM
GI50 (UACC-257): 17.2 µM
GI50 (MDA-MB-231): 9 µM
GI50 (SNB-19): 41.7 µM
GI50 (SK-MEL-28): 9.1 µM
GI50 (IGROV-1): 10.4 µM
GI50 (HOP-62): 20.6 µM
GI50 (MOLT-4): 20.8 µM
GI50 (M14): 10.7 µM
GI50 (U-251): 5.5 µM
GI50 (HCT-15): 2.2 µM
GI50 (SK-OV-3): 31.3 µM
GI50 (K562): 10.2 µM
GI50 (RXF 393): 4.4 µM
GI50 (SK-MEL-2): 15.2 µM
GI50 (NCI-H23): 12.2 µM
GI50 (OVCAR-8): 27.8 µM
GI50 (UO-31): 13.5 µM
GI50 (TK-10): 3.5 µM
GI50 [1]: 5.5 µM
GI50 (OVCAR-4): 17.4 µM
GI50 (CAKI-1): 2.8 µM
GI50 (786-0): 11.2 µM
GI50 (SF-268): 5.8 µM
GI50 (HCT-116): 7.4 µM
GI50 (T47D): 6 µM
GI50 (SNB-75): 21 µM
GI50 (NCI/ADR-RES): 22.2 µM
GI50 (SN12C): 5.9 µM
